Assay results: ChEMBL document CHEMBL1154400, “Pharmacokinetics of single- and multiple-dose oral clarithromycin in soft tissues determined by microdialysis” (Antimicrob Agents Chemother, 2007)

What was measured:
[1] = Cmax in fasting human interstitial-space fluid of subcutaneous adipose tissue at 250 mg, po; format: ADME, organism-based
How it was run: (§1)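 Healthy male volunteers aged 25-37 y, fasting; single oral 250 mg tablet after 60-min probe equilibration. Microdialysis probes in skeletal muscle and subcutaneous adipose tissue, perfused with Ringer's at 1.5 µl/min; dialysate and antecubital venous blood sampled every 20 min to 4 h, then every 30 min to 8 h. HPLC assay. Interstitial concentration = 100 x Cdialysate/recovery.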

[2] = Cmax in fasting human interstitial-space fluid of skeletal muscle at 250 mg, po; format: ADME, organism-based, Muscle tissue; parameters: dose 250 mg, route oral; how it was run: as §1
[3] = Tmax in fasting human plasma at 250 mg, po; format: ADME, organism-based; how it was run: as §1
[4] = Tmax in fasting human plasma unbound fraction at 250 mg, po; format: ADME, organism-based
How it was run: (§2)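 Free plasma concentrations obtained by applying each volunteer's measured protein binding to total plasma concentrations, measured by HPLC after the 250 mg single dose or the 500 mg b.i.d. steady-state dose, with sampling over 8 h.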

[5] = Tmax in fasting human interstitial-space fluid of subcutaneous adipose tissue at 250 mg, po; format: ADME, organism-based; how it was run: as §1
[6] = Tmax in fasting human interstitial-space fluid of skeletal muscle at 250 mg, po; format: ADME, organism-based, Muscle tissue; how it was run: as §1
[7] = Terminal half life in fasting human plasma at 250 mg, po; format: ADME, organism-based; settings: read-out: beta t1/2 (converted); how it was run: as §1
[8] = Terminal half life in fasting human plasma unbound fraction at 250 mg, po; format: ADME, organism-based; settings: read-out: beta t1/2 (converted); how it was run: as §2
[9] = Terminal half life in fasting human interstitial-space fluid of subcutaneous adipose tissue at 250 mg, po; format: ADME, organism-based; settings: read-out: beta t1/2 (converted); how it was run: as §1
[10] = Terminal half life in fasting human interstitial-space fluid of skeletal muscle at 250 mg, po; format: ADME, organism-based, Muscle tissue; settings: read-out: beta t1/2 (converted); how it was run: as §1
Homo sapiens [11] = assay: Volume of distribution at terminal phase in fasting human plasma at 250 mg, po; format: ADME, organism-based; settings: in vivo
How it was run: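 Single oral 250 mg tablet given to fasting healthy male volunteers (n=7, 25–37 y). Venous plasma (lithium heparin) was sampled every 20 min over 0–4 h and every 30 min over 4–8 h, then analysed by reverse-phase HPLC. Vz = dose × F/(AUC0-∞ × kel), with bioavailability F set at 55%. AUC was calculated by the linear trapezoidal rule.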

[12] = Total clearance in fasting human plasma at 250 mg, po; format: ADME, organism-based
[13] = AUC (0 to 8 hrs) in human plasma at 500 mg, po, bid for 3 to 5 days; format: ADME, organism-based; parameters: dose 500 mg, time < 8 hr, route oral
How it was run: (§3)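 Oral clarithromycin 500 mg b.i.d. for 3-5 days, starting 12 h after a single 250 mg dose; last dose given supervised on the morning of day 2 after a baseline blood draw and a 2-h trough dialysate. Sampling as on day 1: microdialysis of muscle and adipose tissue plus venous plasma over 8 h, HPLC. Dialysate concentrations corrected for individual recovery.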

Homo sapiens [14] = assay: Free AUC (0 to 8 hrs) in human plasma at 500 mg, po, bid for 3 to 5 days; format: ADME, organism-based; settings: in vivo; how it was run: as §2
[15] = AUC (0 to 8 hrs) in human interstitial-space fluid of subcutaneous adipose tissue at 500 mg, po, bid for 3 to 5 days; format: ADME, organism-based; how it was run: as §3
[16] = AUC (0 to 8 hrs) in human interstitial-space fluid of skeletal muscle at 500 mg, po, bid for 3 to 5 days; format: ADME, organism-based, Muscle tissue; parameters: dose 500 mg, time < 8 hr, route oral; how it was run: as §3
[17] = AUC (0 to 24 hrs) in human plasma at 500 mg, po, bid for 3 to 5 days; format: ADME, organism-based; parameters: time < 24 hr, dose 500 mg, route oral; how it was run: as §3
Homo sapiens [18] = assay: Free AUC (0 to 24 hrs) in human plasma at 500 mg, po, bid for 3 to 5 days; format: ADME, organism-based; settings: in vivo; how it was run: as §2
[19] = AUC (0 to 24 hrs) in human interstitial-space fluid of subcutaneous adipose tissue at 500 mg, po, bid for 3 to 5 days; format: ADME, organism-based; how it was run: as §3
[20] = AUC (0 to 24 hrs) in human interstitial-space fluid of skeletal muscle at 500 mg, po, bid for 3 to 5 days; format: ADME, organism-based, Muscle tissue; parameters: dose 500 mg, time < 24 hr, route oral; how it was run: as §3
[21] = Cmax in human plasma at 500 mg, po, bid for 3 to 5 days; format: ADME, organism-based; parameters: dose 500 mg, route oral; how it was run: as §3
Homo sapiens [22] = assay: Free Cmax in human plasma at 500 mg, po, bid for 3 to 5 days; format: ADME, organism-based; settings: in vivo; how it was run: as §2
[23] = Cmax in human interstitial-space fluid of subcutaneous adipose tissue at 500 mg, po, bid for 3 to 5 days; format: ADME, organism-based; how it was run: as §3
[24] = Cmax in human interstitial-space fluid of skeletal muscle at 500 mg, po, bid for 3 to 5 days; format: ADME, organism-based, Muscle tissue; parameters: dose 500 mg, route oral; how it was run: as §3
[25] = Ratio of AUC (0 to 24 hrs) in human interstitial-space fluid of skeletal muscle to free AUC (0 to 24 hrs) in human plasma at 500 mg, po bid
[26] = Ratio of AUC (0 to 24 hrs) in human interstitial-space fluid of subcutaneous adipose tissue to free AUC (0 to 24 hrs) in human plasma at 500 mg, po bid

Q: With `CC[C@H]1OC(=O)[C@H](C)[C@@H](O[C@H]2C[C@@](C)(OC)[C@@H](O)[C@H](C)O2)[C@H](C)[C@@H](O[C@@H]2O[C@H](C)C[C@H](N(C)C)[C@H]2O)[C@](C)(OC)C[C@@H](C)C(=O)[C@H](C)[C@@H](O)[C@]1(C)O` [CLARITHROMYCIN] as the molecule, how does the Cmax [1] read?
A: Its Cmax is 70 ng/mL.

Q: What about the Cmax [2] of the same molecule?
A: The Cmax was 80 ng/mL.

Q: And the Tmax [3]?
A: The Tmax was 2.6 h.

Q: What about the Tmax [4] of the same molecule?
A: The Tmax was 2.6 h.

Q: What about the Tmax [5] of the same molecule?
A: The Tmax was 3 h.

Q: And the Tmax [6]?
A: The Tmax was 3 h.

Q: What about the half-life [7] of the same molecule?
A: The half-life was 1.9 h.

Q: What about the half-life [8] of the same molecule?
A: Its half-life is 1.9 h.

Q: What about the half-life [9] of the same molecule?
A: Its half-life is 2.4 h.

Q: What about the half-life [10] of the same molecule?
A: The half-life was 3.1 h.

Q: What about the Vbeta (Homo sapiens [11]) of the same molecule?
A: The Vbeta was 94 L.

Q: And the CL/F [12]?
A: Its CL/F is 620 mL/min.

Q: What about the AUC at 8 h [13] of the same molecule?
A: The AUC at 8 h was 10600 ng·h/mL.

Q: And the fAUC (Homo sapiens [14])?
A: The fAUC was 2260 ng·h/mL.

Q: What about the AUC [15] of the same molecule?
A: Its AUC is 840 ng·h/mL.

Q: What about the AUC at 8 h [16] of the same molecule?
A: The AUC at 8 h was 920 ng·h/mL.

Q: What about the AUC at 24 h [17] of the same molecule?
A: Its AUC at 24 h is 26800 ng·h/mL.

Q: What about the fAUC (Homo sapiens [18]) of the same molecule?
A: Its fAUC is 5850 ng·h/mL.

Q: What about the AUC [19] of the same molecule?
A: Its AUC is 2220 ng·h/mL.

Q: What about the AUC at 24 h [20] of the same molecule?
A: Its AUC at 24 h is 2420 ng·h/mL.

Q: What about the Cmax [21] of the same molecule?
A: Its Cmax is 2210 ng/mL.

Q: What about the fCmax (Homo sapiens [22]) of the same molecule?
A: Its fCmax is 0.58 mg/L.

Q: And the Cmax [23]?
A: Its Cmax is 230 ng/mL.

Q: What about the Cmax [24] of the same molecule?
A: The Cmax was 230 ng/mL.

Q: And the Kp uu [25]?
A: The Kp uu was 0.41.

Q: What about the Kp uu [26] of the same molecule?
A: Its Kp uu is 0.39.
